Active and inactive are the calls of the source. Unless noted, no stated cut-off is given here; in the data, active means inhibition above about 30%; inactive means the rest.

Assay [1] in a line: reduced viability of SK-BR-3 breast cancer cells – cell-based, 24 h, human, pilot screen (AID 572;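 active means viability at or below 10% of carrier control in both of two separate runs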;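 further: compound exposure lasted between 18 and 24 h rather than exactly 24 h; 100% = carrier-treated control wells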). To be noted: SK-BR-3 viability, CellTiter-Glo luminescence, at 10 µM, stronger effect = lower value.
Assay [2] in a line: HUVEC growth inhibition – cell-based, human, primary screen (AID 575;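 active means viability at or below 30% in both replicate assays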;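 further: 100% = median of untreated cell wells with 0.1% DMSO on each plate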). To be noted: HUVEC proliferation, CellTiter-Glo luminescence, 72 h; at 10 µM; stronger effect = lower value. The procedure, abridged: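 Assay system: Primary human umbilical vein endothelial cells | Quantity: 1250 cells per well | Medium: Supplemented EBM, 2% fetal bovine serum | Detection: CellTiter-Glo luminescence measuring cellular ATP | Read-out: % viability vs DMSO wells | Plate: Collagen-coated 384-well format | Times: 72 h exposure, 37 °C, 5% CO2, 30 min RT equilibration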

Assay [3] in a line: H69AR cell proliferation blockers – human, duplicate replicates, primary screen (AID 580;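 active means viability at or under a set limit in both replicates, limit being median viability minus 3 SD, cut at about 48% in these data, passing the limit was not always enough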;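 further: 100% = mean luminescence of untreated wells and 0% = no signal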). The conditions noted are these: H69AR lung tumor cells viability, ATP luminescence, 72 h; at 10 µM; stronger effect = lower value.
A short description of assay [4]: MRP1 drug-resistance reversers in H69AR cells – cell-based, doxorubicin co-treatment, pilot screen (AID 601;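 active means viability loss from added drug above about 55%, and viability with drug at most 40%, in both replicates, limit read from the data, passing the limit was not always enough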). The conditions noted are these: CellTiter-Glo, 72 h, at 10 µM; for differential viability (reversal): stronger effect = higher value.
The nature of assay [5]: yeast transport mutant growth inhibition pilot in 384-well plates, post-Golgi transport modulator project (AID 636; in the data active means inhibition above about 31%). To be noted: absorbance 615 nm, about 18 h, stronger effect = higher value.
Assay [6] can be described thus: growth suppression of yeast trafficking mutant, preliminary HTS, modulators of trafficking downstream of Golgi apparatus project, 1536-format plate, OD 615 nm (AID 637). To be noted: yeast transport mutant growth, absorbance 615 nm, 18 h; stronger effect = higher value.
Where [7] appears, read: H69AR cells + 2 uM doxorubicin, measured here: viability with 2 uM doxorubicin, stronger effect = lower value.
The mark [8] stands for this setting: H69AR cells, compound alone cytotoxicity.

`COc1cc2[nH]c3c(=O)n(CCN(C(C)C)C(C)C)cnc3c2cc1OC`: the viability in assay [1] was 95% (inactive); in assay [2], 99.1% (inactive); in assay [3], 83.5% (inactive); in assay [4] (setting [7]), 83.9%; in assay [4] (setting [8]), 83.5%. Moreover, in assay [4] (H69AR cells + 2 uM doxorubicin), the differential viability (reversal) was -0.365% (inactive). In addition, the figures for the inhibition in assay [5] and in assay [6] were -6.89% (inactive) and 4.91% (inactive), respectively.

Consider `Cc1nc2sccn2c(=O)c1CCN1CCC(=C(c2ccccc2)c2ccc(F)cc2)CC1`, for which the viability in assay [1] is 160% (inactive); in assay [2], 3.02% (active); in assay [3], 81.9% (inactive); in assay [4] (setting [7]), 94.5%; in assay [4] (setting [8]), 81.9%. The differential viability (reversal) in assay [4] (H69AR cells + 2 uM doxorubicin) is -12.5% (inactive). The inhibition in assay [5] is -0.13% (inactive); in assay [6] it was 24.5% (inactive).

As for `CCOc1cc2[nH]c(=O)n(CCCCC(=O)NCc3ccco3)c(=O)c2cc1OCC`, the viability in assay [1] is 88% (inactive); in assay [2] it was 90.7% (inactive); in assay [3] it was 82.5% (inactive); in assay [4] (setting [7]) it was 95.3%; in assay [4] (setting [8]), 82.5%. In addition, in assay [4] (H69AR cells + 2 uM doxorubicin), the differential viability (reversal) is -12.7% (inactive). Also, the inhibition in assay [5] is -2.34% (inactive); in assay [6] it was 1.97% (inactive).

Take `C=C(C)Cn1c(CCCNC(=O)C(C)(C)C)nc2ccccc21`: the viability in assay [1] is 104% (inactive); in assay [2], 92.9% (inactive); in assay [3] it was 102% (inactive); in assay [4] (setting [7]) it was 101%; in assay [4] (setting [8]) it was 102%. Moreover, the differential viability (reversal) in assay [4] (H69AR cells + 2 uM doxorubicin) is 0.305% (inactive). Further, the inhibition is -3.47% (inactive) in assay [5] and -4% (inactive) in assay [6].

Turning to `O=C(COC(=O)c1ccccc1C(=O)c1ccccc1)c1ccco1`, the viability in assay [1] was 59% (inactive); in assay [2], 105% (inactive); in assay [3] it was 90.3% (inactive); in assay [4] (setting [7]) it was 87.8%; in assay [4] (setting [8]), 90.3%. Further, the differential viability (reversal) in assay [4] (H69AR cells + 2 uM doxorubicin) was 2.52% (inactive). For the same compound, the inhibition in assay [5] is -1.1% (inactive); in assay [6], 2.36% (inactive).

On to `COc1cc2c(C#N)c(N3CCOCC3)nc(N)c2c(N)n1`, for which the viability was 85% (inactive) in assay [1]; 90% (inactive) in assay [2]; 75.2% (inactive) in assay [3]; 67% in assay [4] (setting [7]); 75.2% in assay [4] (setting [8]). The differential viability (reversal) in assay [4] (H69AR cells + 2 uM doxorubicin) is 8.29% (inactive). Moreover, the inhibition in assay [5] is -0.13% (inactive); in assay [6], 0.82% (inactive).

Turning to `CCOC(=O)c1cnc2c(OC)cccc2c1N1CCN(c2ccc(OC)cc2)CC1`, the viability in assay [1] was 124% (inactive); in assay [2], 66.1% (inactive); in assay [3], 79.6% (inactive); in assay [4] (setting [7]), 58.7%; in assay [4] (setting [8]) it was 79.6%. In assay [4] (H69AR cells + 2 uM doxorubicin), the differential viability (reversal) was 20.9% (inactive). Moreover, the inhibition was -3.38% (inactive) in assay [5] and 0.63% (inactive) in assay [6].

With `O=C(CN(C1CCCCC1)S(=O)(=O)c1ccccc1)NCc1cccnc1`, the viability in assay [1] was 83% (inactive); in assay [2], 103% (inactive); in assay [3], 96% (inactive); in assay [4] (setting [7]), 92.6%; in assay [4] (setting [8]), 96%. The differential viability (reversal) in assay [4] (H69AR cells + 2 uM doxorubicin) was 3.4% (inactive). For the same compound, the inhibition in assay [5] is -6.76% (inactive); in assay [6], -0.55% (inactive).

`C[C@]12CC[C@@H]3c4ccc(O)cc4CC[C@H]3[C@@H]1CCC2=O`: the viability in assay [1] was 120% (inactive); in assay [2], 63.4% (inactive); in assay [3], 91.8% (inactive); in assay [4] (setting [7]), 87.1%; in assay [4] (setting [8]), 91.8%. Moreover, the differential viability (reversal) in assay [4] (H69AR cells + 2 uM doxorubicin) was 4.7% (inactive). Besides, the inhibition in assay [5] was -1.56% (inactive); in assay [6], 0.5% (inactive).

Take `O=C(OCC(=O)c1ccccc1Br)c1ccccn1`: the viability in assay [1] is 142% (inactive); in assay [2], 89.8% (inactive); in assay [3], 86.8% (inactive); in assay [4] (setting [7]) it was 81.7%; in assay [4] (setting [8]), 86.8%. In addition, the differential viability (reversal) in assay [4] (H69AR cells + 2 uM doxorubicin) is 5.17% (inactive). For the same compound, the results for the inhibition in assay [5] and in assay [6] were -3.77% (inactive) and -1.64% (inactive), respectively.

Take `NC(=O)C1(N2CCCCC2)CCN(C(=O)Nc2ccccc2C(F)(F)F)CC1`: the viability in assay [1] is 97% (inactive); in assay [2], 105% (inactive); in assay [3] it was 90.9% (inactive); in assay [4] (setting [7]) it was 86.7%; in assay [4] (setting [8]) it was 90.9%. Also, the differential viability (reversal) in assay [4] (H69AR cells + 2 uM doxorubicin) is 4.2% (inactive). In addition, the inhibition in assay [5] is -0.39% (inactive); in assay [6] it was 5.08% (inactive).

Consider `C=CCNc1nnc(SC2CC(=O)N(c3ccc(OC)cc3)C2=O)s1` (stereo unspecified), for which the viability in assay [1] is 107% (inactive); in assay [2] it was 108% (inactive); in assay [3], 103% (inactive); in assay [4] (setting [7]) it was 111%; in assay [4] (setting [8]), 103%. The differential viability (reversal) in assay [4] (H69AR cells + 2 uM doxorubicin) is -8.79% (inactive). The inhibition in assay [5] was -1.92% (inactive); in assay [6], 0.73% (inactive).
